Bioassay records (PubChem BioAssay)
Sampled rows, rich in hits. Any-hit rate of the full collection: about 1.9%.
Rtt109 HAT inh: C. albicans Rtt109 histone acetyltransferase inhibition | Q5AAJ8 | AID 540336 | inhibition, % at 34.9 µM | actives 0.16% (n = 330,000) | purified Rtt109/Vps75, ThioGlo CoA-SH fluorescence, 4 h;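 active means inhibition of at least 50% in every replicate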
Target sequence (Q5AAJ8 whole entry, looked up): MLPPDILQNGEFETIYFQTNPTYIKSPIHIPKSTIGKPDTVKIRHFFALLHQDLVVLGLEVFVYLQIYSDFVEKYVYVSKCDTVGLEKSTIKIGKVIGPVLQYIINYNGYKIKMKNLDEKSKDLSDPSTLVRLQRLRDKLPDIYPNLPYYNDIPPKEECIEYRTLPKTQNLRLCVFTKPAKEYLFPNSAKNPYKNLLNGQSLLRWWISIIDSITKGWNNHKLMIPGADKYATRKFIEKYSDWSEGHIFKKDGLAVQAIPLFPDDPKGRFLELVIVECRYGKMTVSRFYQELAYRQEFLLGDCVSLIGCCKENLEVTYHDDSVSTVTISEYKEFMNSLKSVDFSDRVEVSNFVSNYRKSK
PglD inh: inhibitors of Campylobacter jejuni PglD acetyltransferase | inhibition, % at 12.5 µM | AID 602405 | purified PglD enzyme, DTNB colorimetric CoA detection | actives 0.098% (n = 360,000); in the data active means inhibition above about 16%, passing the limit was not always enough
SR-BI DiI-HDL act: enhances SR-BI lipid uptake from DiI-HDL; actives 0.096% (n = 320,000); activation, % at 12.5 µM; CHO ldlA[mSR-BI] cells, DiI-HDL uptake fluorescence, 3 h; 100 = double the neutral-control signal; AID 504775;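 active means mean replicate activation of at least 60% and every replicate at or above 60%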
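system = CHO ldlA[mSR-BI] cells, LDL receptor-null, SR-BI overexpressing | medium = Ham's F12 with 0.5% BSA, HEPES 25 mM, pH 7.4 | probe or stimulus = DiI-HDL 10 µg/mL | compound dosing = single-point compound dose | incubation = compound exposure 3 h, 37 °C | technique = DiI fluorescence, bottom read | read-out = cell-associated DiI fluorescence as measure of HDL uptake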
N-glyco inh: blocks N-linked glycosylation in D54 reporter cells | actives 0.23% (n = 360,000) | D54 ERlucT glycosylation luciferase reporter, 24 h; percent of 100 nM tunicamycin response | reporter increase, % at 12.5 µM;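 active means mean luciferase reporter signal, scaled so untreated is 0 and the glycosylation-blocking control 100, at or above a set limit in every replicate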;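 further: luciferase carries N-glycosylation sites so blocking glycosylation raises the light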
SR-BI DiI inh: blocks mouse SR-BI lipid uptake from DiI-HDL | Q61009 | ldlA[mSR-BI] CHO cells, DiI-HDL uptake fluorescence, 3 h | inhibition, % at 12.5 µM | actives 0.96% (n = 320,000) | AID 488896;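 active means mean replicate inhibition of at least 70% and a set share of replicates each scoring 70 or more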
HIV Env fusion: blocks HIV Env-driven cell-cell fusion | HeLa-JRFL Env/CEM21 cell fusion, luciferase | inhibition, % at 12.3 µM | actives 1.1% (n = 360,000) | AID 651610;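 active means mean replicate inhibition score of at least 50 and every replicate individually at or above 50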
DiI quench: quenches DiI-HDL fluorescence, an SR-BI assay artifact. actives 20% (n = 470). shares compounds with SR-BI DiI inh. AC50, µM (series often up to 35 µM). cell-free DiI-HDL fluorescence quenching, 30 min;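 active means quenching, a falling signal, with AC50 below a set limit tied to the top valid dose, actives reach about 32 µM in these data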
PglD inh SP: PglD (C. jejuni) inhibition confirmation. shares compounds with PglD inh. Purified C. jejuni PglD, DTNB absorbance 412 nm. inhibition, % at 20 µM. 320 tested, under 10 active. AID 743156;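 active means mean inhibition across replicates of at least 20% with every single replicate also at 20% or more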;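 further: initial rate of CoA release by acetyl transfer from AcCoA to the UDP-4-amino sugar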
Of the large screens only hits and unclear results are named; the others gave an inactive call (follow-up assays come after a bar, where shown).

CC(=O)c1ccc2c(c1)C1C(Cl)C(Sc3ccccc3[N+](=O)[O-])CC1C(c1ccccc1[N+](=O)[O-])N2 (configuration not stated)	SR-BI DiI inh 73
CNc1ccc2oc(C[C@H]3O[C@@]4(CC[C@H]3C)O[C@H]([C@H](C)C(=O)c3ccc[nH]3)[C@H](C)C[C@H]4C)nc2c1C(=O)O	HIV Env fusion 90
COC(=O)C1=C(c2ccc(OC(F)(F)F)cc2)C[C@@H]2CC[C@H]1N2C(=O)N1CCCCC1	HIV Env fusion 75
COC(=O)C1=C(c2cc3ccccc3o2)C[C@@H]2CC[C@H]1N2C(=O)N1CCOCC1	N-glyco inh 36
COC(=O)[C@H]1[C@H](CO)[C@H]2Cn3c(ccc(-c4ccccc4)c3=O)[C@@H]1N2S(=O)(=O)c1ccccc1C	none (no result: Rtt109 HAT inh, SR-BI DiI-HDL act, N-glyco inh, SR-BI DiI inh, HIV Env fusion)
COC(=O)c1cn(C(=O)c2cccc3ccccc23)c2ccccc12	SR-BI DiI inh 73 (no result: PglD inh) | DiI quench inactive
Cc1ccccc1-n1c(O)c(/C=N/NC(=O)c2ccccc2O)c(=O)[nH]c1=S	SR-BI DiI inh 109
CCN(CC)c1ccc(N=Cc2c(O)n(-c3cc(OC)ccc3OC)c(=O)[nH]c2=O)cc1	SR-BI DiI inh 91 (no result: HIV Env fusion)
O=C(N/N=C/c1c(O)n(C2CC2)c(=S)[nH]c1=O)c1ccccc1O	SR-BI DiI inh 92 (no result: PglD inh)
CC(C)N1CCN(Cc2cccc3c2OCO3)CC1CCO (configuration not stated)	PglD inh 21 | PglD inh SP inactive
CC(C)NC(=O)N1[C@@H]2c3ccc(-c4cccc(C(=O)N(C)C)c4)c(=O)n3C[C@H]1[C@H](CO)[C@H]2C(=O)O	none (no result: Rtt109 HAT inh, SR-BI DiI-HDL act, N-glyco inh, SR-BI DiI inh)
COC(=O)c1cn(Cc2ccc(F)cc2)c2ccccc12	none (no result: Rtt109 HAT inh, SR-BI DiI-HDL act, SR-BI DiI inh)
CC(C)NS(=O)(=O)c1ccc(OCC(=O)N2CCN(Cc3ccc4c(c3)OCO4)CC2)c(Cl)c1	HIV Env fusion 74
COC(=O)C1=C(c2ccc3ccccc3c2)C[C@@H]2CC[C@H]1N2C(=O)N1CCOCC1	none
O=c1[nH]c(=S)n(C2CC2)c(O)c1C=NCc1ccc(F)cc1	none (no result: PglD inh)
Clc1ccccc1CN1CCNCC1	PglD inh 22 | PglD inh SP inactive
O=C(Cc1ccccn1)N1CCCCN2[C@H](CO)[C@@H](c3ccc(-c4ccc(F)cc4)cc3)[C@H]2C1	none (no result: Rtt109 HAT inh, SR-BI DiI-HDL act, N-glyco inh, SR-BI DiI inh, HIV Env fusion)
CC(C)N1CCN(Cc2cc3c(cc2Cl)OCO3)CC1CCO (configuration not stated)	none (no result: SR-BI DiI-HDL act, SR-BI DiI inh)
OC[C@@H]1[C@@H]2c3ccccc3NC[C@@H]2N1Cc1cccnc1	none (no result: Rtt109 HAT inh, SR-BI DiI-HDL act, N-glyco inh, SR-BI DiI inh, HIV Env fusion)
CCc1ccc(N2C(=O)NC(=O)C(Cc3ccc(OC)cc3OC)C2=O)cc1 (configuration not stated)	SR-BI DiI inh 84 (no result: HIV Env fusion)
COc1ccc(NC(=O)C2C3CCC(O3)C2C(=O)O)c(OC)c1 (configuration not stated)	none | DiI quench inactive
O=C(N/N=C/c1c(O)n(-c2ccccc2)c(=S)[nH]c1=O)c1ccccc1	none
O=C(O)[C@@H]1[C@@H](CO)[C@@H]2Cn3c(ccc(-c4cncnc4)c3=O)[C@H]1N2C(=O)NC1CCCC1	none (no result: Rtt109 HAT inh, SR-BI DiI-HDL act, N-glyco inh, SR-BI DiI inh, HIV Env fusion)
COC(=O)C1=C(c2ccc(OC(F)(F)F)cc2)C[C@@H]2CC[C@H]1N2C(=O)N1CCC(O)CC1	none
